Data set [1] can be described thus: Drug localization in mitochondria of mouse MC3T3-E1 cells at 0.6 uM incubated for 30 mins by MTDR staining based single-photon excitation fluorescence analysis. In kind it is ADME. The conditions noted are these: mc3t3-e1, 0.5 h. In outline: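 MC3T3-E1 preosteoblasts were grown in αMEM with 10% FBS, glutamine and pen/strep, then seeded at 25,000 cells/well on glass-bottom slides. Cells were preincubated with compound for 30 min at 37 °C, then given MitoTracker Deep Red (16 nM final) for 30 min. Confocal imaging used alternating excitation: 561 nm with detection at 580–630 nm, and 640 nm with detection at 650–720 nm.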

Data set [2] in a line: Resistance factor, ratio of EC50 for antitrypanosomal activity against drug resistant Trypanosoma brucei B48 to EC50 for antitrypanosomal activity against bloodstream form of wild type Trypanosoma brucei brucei S427 trypomastigotes. In kind it is functional. The method, boiled down: (§1)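 The assay used bloodstream forms in HMI-9 at 37 °C, 5% CO2, 2 × 10⁵ cells/mL, read at ex 544/em 590 nm. EC50 came from a variable-slope sigmoidal fit, at least 3 experiments.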

Data set [3] is described as follows: Cytotoxicity against HEK293T cells assessed as reduction in cell viability […] by resazurin dye based fluorescence assay. Particulars: human; call rule not given here. Also on record: species or system HEK-293T.
Data set [4] is described as follows: Drug localization in mitochondria of mouse MC3T3-E1 cells incubated for 30 mins by […] based two-photon excitation microscopy analysis. Particulars: mc3t3-e1, 0.5 h. In kind it is ADME.
Data set [5] in a line: Selectivity index, ratio of CC50 cytotoxicity against HEK293T cells to EC50 for antitrypanosomal activity against bloodstream form of wild type Trypanosoma brucei brucei S427 trypomastigotes. In kind it is toxicity, cell-based. Particulars: human; read-out: Ratio CC50/EC50. The method, boiled down:
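SI = CC50 on HEK 293T divided by EC50 on WT s427. For HEK 293T, cells adhered 24 h, were exposed 30 h, then given resazurin for 24 h (ex 530/em 590). For trypanosomes, cells were exposed 48 h, then given resazurin for 24 h (ex 544/em 590). Both values came from dose-response fits.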

In data set [6] the test system is Trypanosoma brucei brucei. The data set can be described thus: Antitrypanosomal activity against bloodstream form of Trypanosoma brucei brucei AQP1-3 KO trypomastigotes incubated for 48 hrs by resazurin dye based fluorescence assay. It is filed as functional, organism-based. In outline:
(§2)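 Bloodstream T. b. brucei in complete HMI-9 at 37 °C, 5% CO2, 2 × 10⁵ cells/mL, exposed to doubling dilutions of compound for 48 h. Resazurin was then added and cells were incubated a further 24 h. Fluorescence was read at ex 544/em 590 nm with a drug-free control and pentamidine as positive control. EC50 came from a variable-slope sigmoidal fit, at least 3 independent experiments.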

Data set [7] can be described thus: Drug localization in mitochondria of Trypanosoma brucei brucei at 40 uM incubated for 60 mins by MTG dye based confocal microscopy analysis. It is filed as ADME. Particulars: 1 h. In outline: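 Bloodstream T. b. brucei at 2 × 10⁶ cells/mL were given compound in complete HMI-9 for 1 h at 37 °C, 5% CO2. MitoTracker Green (100 nM final) was added for 10 min. Cells were then pelleted, PBS-washed and stained with Hoechst 33342 for 10 min in the dark. They were immobilised in PBS-primed CyGEL and imaged for overlap with MTG.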

For data set [8], the system named is Trypanosoma brucei brucei. The data set can be described thus: Antitrypanosomal activity against drug resistant Trypanosoma brucei B48 incubated for 48 hrs by resazurin dye based fluorescence assay. In kind it is functional, organism-based. The conditions noted are these: B48, 48 h. In outline: as §2
Data set [9] concerns the target Alternative oxidase, mitochondrial (Trypanosoma brucei brucei, UniProt Q26710). The data set is described as follows: Inhibition of recombinant Trypanosoma brucei brucei alternative oxidase using ubiquinol as substrate preincubated for 2 mins followed by substrate addition by UV-Vis spectrophotometry. The method, boiled down: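 Recombinant ΔMTS-TAO was preincubated for 2 min with varying inhibitor amounts at 25 °C in 50 mM Tris-HCl pH 7.4 with 0.05% octaethylene glycol monododecyl ether. The reaction was started with ubiquinol, and its oxidation was followed at 278 nm for 2 min. DMSO served as negative control and ascofuranone/SHAM as positive controls. IC50 came from residual activity versus inhibitor concentration.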

The nature of data set [10]: Resistance factor, ratio of EC50 for Antitrypanosomal activity against bloodstream form of Trypanosoma brucei brucei AQP1-3 KO trypomastigotes to EC50 for antitrypanosomal activity against bloodstream form of wild type Trypanosoma brucei brucei S427 trypomastigotes. In kind it is functional. In outline:
as §1

Data set [11] relates to Trypanosoma brucei brucei. The data set is described as follows: Antitrypanosomal activity against bloodstream form of wild type Trypanosoma brucei brucei S427 trypomastigotes incubated for 48 hrs by resazurin dye based fluorescence assay. It is filed as functional, organism-based. Particulars: S427, 48 h. The method, boiled down:
as §2

Data set [12] in a line: Drug localization in rat liver mitochondria. In kind it is ADME. The method, boiled down:
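Rat liver was homogenised in 20 mM HEPES/250 mM sucrose, pH 7.4. After 800×g spins, mitochondria were enriched at 9000×g. Probe at 3 × 10⁻⁷ M was incubated with the mitochondrial suspension for 20 min at room temperature, then spun at 10,000×g for 10 min. Supernatant emission (ex 470 and 540 nm) was compared with probe in buffer alone to estimate the fraction partitioned into mitochondria.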

A short description of data set [13]: Drug uptake in bloodstream form of wild type Trypanosoma brucei brucei S427 trypomastigotes assessed as increase in fluorescent signal at 0.2 uM measured by fluorimeter. In kind it is ADME. In outline: (§3)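 Mid-log bloodstream 427WT or aqp1-3 null cells were washed and resuspended at 10⁸ cells/mL in assay buffer. Fluorescence was read continuously at 37 °C, 5% CO2 (ex 544/em 620). After a background period, compound was added at the stated final concentration. Each trace averages 3 replicate wells on one plate.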

A short description of data set [14]: Drug uptake in bloodstream form of Trypanosoma brucei brucei AQP1-3 KO trypomastigotes at 0.2 to 2 uM measured after 1 hr by fluorimeter. It is filed as ADME. The conditions noted are these: dose 0.2-2 µM. In outline: as §3

Alternative oxidase, mitochondrial, sequence (Q26710 whole entry): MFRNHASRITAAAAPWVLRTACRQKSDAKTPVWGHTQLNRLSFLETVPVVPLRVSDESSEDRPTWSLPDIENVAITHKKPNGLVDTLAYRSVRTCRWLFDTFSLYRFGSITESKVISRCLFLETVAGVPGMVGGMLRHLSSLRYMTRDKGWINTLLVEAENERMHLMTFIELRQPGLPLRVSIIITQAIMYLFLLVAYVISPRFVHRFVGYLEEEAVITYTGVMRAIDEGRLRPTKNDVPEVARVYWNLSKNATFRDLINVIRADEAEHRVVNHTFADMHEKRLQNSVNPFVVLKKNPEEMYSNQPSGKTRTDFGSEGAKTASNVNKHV

Take `Cc1cc(O)cc(O)c1C(=O)OCCCCCCCCCCCCCC[n+]1ccc(/C=C/c2cc3c4c(c2O)CCCN4CCC3)cc1.[Br-]`: the Drug uptake result in data set [1] is given as “Active”; in data set [4], “Active”; in [7] it was “Active”; in data set [12] it was 66%. For the same compound, the Ratio EC50 in data set [2] was 1.17; in data set [10], 1.03. Moreover, the CC50 in data set [3] is over 100 µM. Moreover, the selectivity ratio in data set [5] is over 100. Moreover, the 50% effective concentration (EC50) in data set [6] amounted to 1050 nM; in [8], 1190 nM; in [11], 1010 nM. The IC50 in data set [9] worked out at 360 nM.

`Cc1cc[n+](CCCCCCCCCCCCCCOC(=O)c2c(O)cc(O)c(Cl)c2C)cc1`: the figures for the Ratio EC50 in data set [2] and in data set [10] were 1.53 and 0.8, respectively. The cytotoxic concentration (CC50) in [3] was 43.7 µM. Further, the selectivity ratio in data set [5] was 182. For the same compound, the values for the concentration for a half-maximal effect (EC50) in data set [6], in data set [8] and in [11] were 190 nM, 220 nM and 240 nM, respectively. In data set [9], the half-inhibitory concentration (IC50) turned out to be 720 nM.

For the compound `Cc1cc(O)cc(OCCCCCCCCCCCCCC[n+]2ccc(/C=C/c3cc4c5c(c3O)CCCN5CCC4)cc2)c1.[Br-]`, in [1], the Drug uptake result is given as “Active”. The Ratio EC50 was determined as 1.25 in data set [2] and 0.85 in data set [10]. Besides, the CC50 in [3] amounted to 22.2 µM. For the same compound, the selectivity ratio in [5] stood at 44.1. The 50% effective concentration (EC50) in [6] came out at 430 nM; in data set [8], 630 nM; in [11], 500 nM. Also, the IC50 in data set [9] came to 145 nM.

On to `COC(=O)c1c(C)cc(OCCCCCCCCCCCCCC[n+]2ccc(/C=C/c3cc4c5c(c3O)CCCN5CCC4)cc2)cc1O`, for which the figures for the Ratio EC50 in [2] and in data set [10] were 1.1 and 0.81, respectively. For the same compound, in data set [3], the half-maximal cytotoxic concentration (CC50) was found to be 23.6 µM. In addition, the selectivity ratio in data set [5] is 43.6. For the same compound, the EC50 came out at 440 nM in [6], 590 nM in data set [8] and 540 nM in data set [11]. For the same compound, the IC50 in data set [9] amounted to 42 nM.

Consider `Oc1c(/C=C/c2cc[n+](CCCCCCCCCCCCCCBr)cc2)cc2c3c1CCCN3CCC2.[Br-]`, for which the Drug uptake entry in data set [13] and in data set [14] was “Not Active” throughout. The Ratio EC50 in [2] was 1.16; in data set [10], 0.79. Moreover, the CC50 in [3] worked out at 26.7 µM. Besides, in data set [5], the selectivity ratio came to 62.6. Besides, the results for the 50% effective concentration (EC50) in data set [6], in data set [8] and in data set [11] were 340 nM, 490 nM and 430 nM, respectively. In data set [9], the half-maximal inhibitory concentration (IC50) is over 5000 nM.

As for `Cc1cc[n+](CCCCCCCCCCCCCCOc2cc(C)c(C(=O)O)c(O)c2)cc1`, the CC50 in data set [3] was over 20 µM. In addition, the selectivity ratio in data set [5] is over 10. In addition, a half-maximal effect in data set [6] (EC50) was put at 16600 nM. In addition, the IC50 in data set [9] was determined as 1800 nM. Further, in data set [10], the Ratio EC50 came to 0.84.

With `Cc1cc[n+](CCCCCCCCCCCCCCOC(=O)c2c(C)c(Cl)c(O)c(Cl)c2O)cc1`, in data set [2], the Ratio EC50 is 1.03. Further, the CC50 in data set [3] amounted to 4.4 µM. Besides, the selectivity ratio in data set [5] was found to be 1.7. Moreover, the concentration for a half-maximal effect (EC50) in [8] came to 2640 nM; in [11], 2550 nM. Further, the half-maximal inhibitory concentration (IC50) in data set [9] stood at 910 nM.

For `Cc1cc[n+](CCCCCCCCCCCCCCOC(=O)c2c(C)cc(O)cc2O)cc1`, the Ratio EC50 in [2] turned out to be 1.04. For the same compound, in data set [3], the CC50 worked out at 0.76 µM. Also, the selectivity ratio in [5] was found to be 13.8. In addition, the results for the EC50 in data set [8] and in data set [11] were 60 nM and 55 nM, respectively. Also, the IC50 in data set [9] was over 5000 nM.

Turning to `Cc1c(Cl)c(O)cc(O)c1C(=O)OCCCCCCCCCCCCCCBr`, the Ratio EC50 in data set [2] stood at 1.48; in data set [10], 1.91. The CC50 in data set [3] was determined as 55.9 µM. Besides, the selectivity ratio in data set [5] was found to be 8.2. The results for the EC50 in data set [6], in [8] and in [11] were 13100 nM, 10100 nM and 6840 nM, respectively. In [9], the half-maximal inhibitory concentration (IC50) was 750 nM.

For the compound `N=C(N)c1ccc(OCCCCCOc2ccc(C(=N)N)cc2)cc1` [PENTAMIDINE], the Ratio EC50 in [2] amounted to 102; in [10], 6.9. Moreover, the figures for the EC50 in data set [6], in data set [8] and in data set [11] were 34 nM, 500 nM and 4.9 nM, respectively.

The record behind these values is ChEMBL document CHEMBL4837204, “Synthesis, biological, and photophysical studies of molecular rotor-based fluorescent inhibitors of the trypanosome alternative oxidase” (Eur J Med Chem, 2021).
